Results on 47 molecules are retold here after ChEMBL document CHEMBL1131373, “Novel nonpeptide CCK-B antagonists: design and development of quinazolinone derivatives as potent, selective, and orally active CCK-B antagonists” (J Med Chem, 1998).

Assay [1] deals with T1, Cholecystokinin receptor type A (Rattus norvegicus, UniProt P30551).
T1 sequence (P30551 whole entry): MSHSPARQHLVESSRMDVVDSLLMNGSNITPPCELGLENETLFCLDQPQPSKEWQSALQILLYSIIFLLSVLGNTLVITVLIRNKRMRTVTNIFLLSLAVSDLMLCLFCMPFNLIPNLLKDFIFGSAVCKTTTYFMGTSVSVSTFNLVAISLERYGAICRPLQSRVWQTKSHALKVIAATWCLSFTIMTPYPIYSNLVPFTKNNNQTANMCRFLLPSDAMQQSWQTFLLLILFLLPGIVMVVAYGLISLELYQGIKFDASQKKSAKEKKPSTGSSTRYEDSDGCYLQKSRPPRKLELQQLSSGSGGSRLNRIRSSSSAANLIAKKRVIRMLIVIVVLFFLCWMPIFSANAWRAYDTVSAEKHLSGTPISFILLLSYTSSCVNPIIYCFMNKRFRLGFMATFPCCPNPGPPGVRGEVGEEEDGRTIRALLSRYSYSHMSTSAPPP
Briefly: Binding affinity towards Cholecystokinin type A receptor (CCK-A) receptor from rat pancreas using [125I]bolton Hunter CCK-8 as radioligand. The method in brief:
(§1)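 IC50 = concentration giving half-maximal inhibition of specific [125I]Bolton Hunter CCK-8 binding, with CCK-B sites from mouse cerebral cortex and CCK-A sites from rat pancreas. Weaker compounds given as % inhibition at 10 μM. Values are geometric means of at least three separate experiments; statistical errors 15% of the mean.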

The target in assay [2] is T2, Gastrin/cholecystokinin type B receptor (Mus musculus, UniProt P56481).
T2 sequence (P56481 whole entry): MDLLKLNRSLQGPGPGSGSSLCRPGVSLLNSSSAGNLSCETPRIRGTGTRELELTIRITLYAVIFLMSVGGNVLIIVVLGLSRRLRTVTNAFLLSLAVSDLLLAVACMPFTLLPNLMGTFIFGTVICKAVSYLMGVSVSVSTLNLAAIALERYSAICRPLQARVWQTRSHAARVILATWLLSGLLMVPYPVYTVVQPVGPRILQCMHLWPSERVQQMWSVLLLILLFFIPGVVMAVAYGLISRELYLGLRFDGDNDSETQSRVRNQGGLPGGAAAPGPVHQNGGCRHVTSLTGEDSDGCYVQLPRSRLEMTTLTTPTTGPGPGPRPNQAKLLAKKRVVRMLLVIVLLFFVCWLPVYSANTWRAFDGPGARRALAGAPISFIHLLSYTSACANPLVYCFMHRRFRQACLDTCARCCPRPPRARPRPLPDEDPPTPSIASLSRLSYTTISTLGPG
Nature of the assay: Binding affinity towards Cholecystokinin type B receptor (CCK-B) receptor in mouse cerebral cortex using [125I]bolton Hunter CCK-8 as radioligand. The class given is tissue-based.

Assay [3] addresses T3, Cholecystokinin receptor type A (Rattus norvegicus) (UniProt P30551).
T3 sequence (whole entry): T1 sequence (P30551 whole entry)
Briefly: Binding affinity towards Cholecystokinin type A receptor (CCK-A) receptor from rat pancreas using [125I]bolton Hunter CCK-8 as radioligand at a concentration of 10 um. The method in brief: as §1

As for `CCOC(=O)c1cccc(NC(=O)NNc2nc3ccccc3c(=O)n2-c2cccc(OC(C)C)c2)c1`, the IC50 amounted to 3470 nM in assay [1] and 1.5 nM in assay [2].

`CC(C)Oc1cccc(-n2c(NNC(=O)Nc3cccc([N+](=O)[O-])c3)nc3ccccc3c2=O)c1`: the results for the IC50 in assay [1] and in assay [2] were 2560 nM and 1 nM, respectively.

Consider `COc1cccc(N(CC(=O)N(C)c2ccccc2)C(=O)CNC(=O)Nc2cccc(C(=O)O)c2)c1`, for which the figures for the IC50 in assay [1] and in assay [2] were 925 nM and 23 nM, respectively.

In the case of `CCOC(=O)c1ccccc1NC(=O)NNc1nc2ccccc2c(=O)n1-c1cccc(OC(C)C)c1`, the concentration for half-maximal inhibition (IC50) in assay [2] is 7670 nM. This molecule came in with an inhibition in assay [3] of 22%.

Consider `CC(C)Oc1cccc(-n2c(NNC(=O)Nc3ccc(C(F)(F)F)cc3)nc3ccccc3c2=O)c1`, for which the IC50 in assay [1] stood at 2780 nM; in assay [2], 38 nM.

The molecule `CCOC(=O)c1cccc(NC(=O)NNc2nc3ccccc3c(=O)n2-c2ccc(Cl)c(Cl)c2)c1` gave an IC50 in assay [2] of 2.4 nM. This molecule also showed an inhibition in assay [3] of 16%.

Turning to `CC(C)Oc1cccc(-n2c(NNC(=O)c3ccc(Br)cc3)nc3ccccc3c2=O)c1`, the IC50 stood at 5560 nM in assay [1] and 88 nM in assay [2].

Turning to `COC(=O)c1cccc(NC(=O)N[C@@H]2N=C(c3ccccc3)c3ccccc3N(C)C2=O)c1`, the 50% inhibitory concentration (IC50) in assay [2] is 8 nM.

On to `Cc1cccc(NC(=O)NNc2nc3ccccc3c(=O)n2-c2cccc(N)c2)c1`, for which the half-inhibitory concentration (IC50) in assay [1] was 107 nM; in assay [2] it was 219 nM.

As to `CN(C)c1cccc(-n2c(CCc3c[nH]c4cc(Br)ccc34)nc3ccccc3c2=O)c1`, the concentration for half-maximal inhibition (IC50) in assay [2] was 16 nM.

With `CCOC(=O)c1cccc(NC(=O)NNc2nc3ccccc3c(=O)n2-c2cccc(Cl)c2)c1`, the IC50 in assay [1] turned out to be 4980 nM; in assay [2], 33 nM.

With `COc1cccc(-n2c(NNC(=O)Nc3cccc(C)c3)nc3ccccc3c2=O)c1`, the IC50 in assay [1] turned out to be 5100 nM; in assay [2] it was 200 nM.

The molecule `CCOC(=O)c1cccc(NC(=O)NNc2nc3ccccc3c(=O)n2-c2ccccc2)c1` came in with an IC50 in assay [2] of 152 nM. The molecule further registered an inhibition in assay [3] of 37%.

In assay [2], `CC(C)Oc1cccc(-n2c(CCc3c[nH]c4cc(Br)ccc34)nc3ccccc3c2=O)c1` yielded a half-inhibitory concentration (IC50) of 9.3 nM. That is a single-digit nanomolar value.

Turning to `CC(C)Oc1cccc(-n2c(NNC(=O)NC3CCCCC3)nc3ccccc3c2=O)c1`, the figures for the IC50 in assay [1] and in assay [2] were 17300 nM and 108 nM, respectively.

`Cc1cccc(NC(=O)NNc2nc3ccccc3c(=O)n2-c2ccccc2)c1` showed an IC50 in assay [2] of 1080 nM. Also, in assay [3], the inhibition is 39%.

Turning to `CCOc1cccc(-n2c(NNC(=O)Nc3cccc(C#N)c3)nc3ccccc3c2=O)c1`, the results for the IC50 in assay [1] and in assay [2] were 4450 nM and 5.8 nM, respectively.

As to `CC(C)Oc1cccc(-n2c(NNC(=O)Nc3ccc(Br)cc3)nc3ccccc3c2=O)c1`, the half-inhibitory concentration (IC50) in assay [1] amounted to 3430 nM; in assay [2], 14 nM.

`O=C(NNc1nc2ccccc2c(=O)n1-c1ccccc1)Nc1ccccc1`: the IC50 was 7330 nM in assay [1] and 1240 nM in assay [2].

Consider `CCOC(=O)c1cccc(NC(=O)NNc2nc3ccccc3c(=O)n2-c2cccc(N(C)C)c2)c1`, for which the half-inhibitory concentration (IC50) in assay [1] came to 2650 nM; in assay [2], 5 nM.

As to `COc1cccc(N(CC(=O)N(C)c2ccccc2)C(=O)CNC(=O)Nc2cccc(C)c2)c1`, the IC50 was determined as 140 nM in assay [1] and 8 nM in assay [2].

`COc1cccc(NC(=O)NNc2nc3ccccc3c(=O)n2-c2cccc(OC(C)C)c2)c1`: the results for the IC50 in assay [1] and in assay [2] were 7470 nM and 22 nM, respectively.

On to `CCOC(=O)c1cccc(NC(=O)NNc2nc3ccccc3c(=O)n2-c2cccnc2)c1`, for which the figures for the IC50 in assay [1] and in assay [2] were 11200 nM and 319 nM, respectively.

For the molecule `Cc1cccc(NC(=O)NNc2nc3ccccc3c(=O)n2-c2cccc(Cl)c2Cl)c1`, the IC50 in assay [1] turned out to be 3010 nM; in assay [2], 73 nM.

Turning to `CCOc1cccc(-n2c(NNC(=O)Nc3cccc(C)c3)nc3ccccc3c2=O)c1`, the IC50 in assay [1] was determined as 2570 nM; in assay [2], 45 nM.

The molecule `COc1ccc(-n2c(NNC(=O)Nc3cccc(C)c3)nc3ccccc3c2=O)cc1OC` displayed a 50% inhibitory concentration (IC50) in assay [2] of 2110 nM. This molecule returned an inhibition in assay [3] of 34%.

`CCOC(=O)c1ccc(NC(=O)NNc2nc3ccccc3c(=O)n2-c2cccc(OC(C)C)c2)cc1`: the concentration for half-maximal inhibition (IC50) in assay [1] came out at 3160 nM; in assay [2], 57 nM.

Take `Cc1cccc(NC(=O)NNc2nc3ccccc3c(=O)n2-c2ccc(Cl)c(Cl)c2)c1`: the IC50 in assay [2] turned out to be 97 nM. Further, the inhibition in assay [3] was found to be 10%.

For `Cc1cccc(NC(=O)NNc2nc3ccccc3c(=O)n2-c2cccc3ccccc23)c1`, the IC50 in assay [2] worked out at 3560 nM. Further, the inhibition in assay [3] was 7%.

Regarding `CC(C)Oc1cccc(-n2c(NNC(=O)Nc3cccc(C(=O)O)c3)nc3ccccc3c2=O)c1`, the IC50 in assay [1] was 8110 nM; in assay [2] it was 29 nM.

In assay [2], `Cc1cccc(NC(=O)NNc2nc3ccccc3c(=O)n2-c2ccc(Cl)cc2)c1` came in with a 50% inhibitory concentration (IC50) of 1170 nM. Moreover, the inhibition in assay [3] was 10%.

With `CCOC(=O)c1cccc(NC(=O)NNc2nc3ccccc3c(=O)n2-c2cccc(Cl)c2Cl)c1`, the results for the half-maximal inhibitory concentration (IC50) in assay [1] and in assay [2] were 1660 nM and 50 nM, respectively.

Regarding `COc1ccccc1NC(=O)NNc1nc2ccccc2c(=O)n1-c1cccc(OC(C)C)c1`, the 50% inhibitory concentration (IC50) in assay [1] turned out to be 4200 nM; in assay [2] it was 10 nM.

For the molecule `CC(C)Oc1cccc(-n2c(NNC(=O)Nc3cccc(C#N)c3)nc3ccccc3c2=O)c1`, the IC50 in assay [1] was determined as 5350 nM; in assay [2], 1.2 nM.

The molecule `Cc1cccc(NC(=O)NNc2nc3ccccc3c(=O)n2-c2cccc(Cl)c2)c1` returned a half-maximal inhibitory concentration (IC50) in assay [2] of 225 nM. Besides, the inhibition in assay [3] was found to be 20%.

With `CC(C)Oc1cccc(-n2c(NNC(=O)Nc3cccc(Cl)c3)nc3ccccc3c2=O)c1`, the concentration for half-maximal inhibition (IC50) came out at 2420 nM in assay [1] and 5.9 nM in assay [2].

For `Cc1cccc(NC(=O)NNc2nc3ccccc3c(=O)n2-c2cccnc2)c1`, the IC50 in assay [1] is 12500 nM; in assay [2], 4280 nM.

Take `Cc1cccc(NC(=O)NNc2nc3ccccc3c(=O)n2-c2cccc(N(C)C)c2)c1`: the figures for the IC50 in assay [1] and in assay [2] were 4900 nM and 63 nM, respectively.

In turn, `Cc1cccc(NC(=O)NNc2nc3ccccc3c(=O)n2-c2cccc(F)c2)c1` gave a half-maximal inhibitory concentration (IC50) in assay [2] of 915 nM. The inhibition in assay [3] was 26%.

For `CCOC(=O)c1cccc(NC(=O)NNc2nc3ccccc3c(=O)n2-c2cccc(OC)c2)c1`, the IC50 in assay [1] was found to be 2330 nM; in assay [2] it was 15 nM.

With `CCOC(=O)c1cccc(NC(=O)NNc2nc3ccccc3c(=O)n2-c2cccc(OCC)c2)c1`, the results for the half-maximal inhibitory concentration (IC50) in assay [1] and in assay [2] were 1210 nM and 5 nM, respectively.

Turning to `CCOC(=O)c1cccc(NC(=O)NNc2nc3ccccc3c(=O)n2-c2ccc(OC)cc2)c1`, the half-inhibitory concentration (IC50) in assay [2] is 592 nM. In assay [3], this molecule showed an inhibition of 20%.

`COc1ccc(NC(=O)NNc2nc3ccccc3c(=O)n2-c2cccc(OC(C)C)c2)cc1`: the half-maximal inhibitory concentration (IC50) worked out at 15500 nM in assay [1] and 25 nM in assay [2].

In the case of `CC(C)Oc1cccc(-n2c(NNC(=O)Nc3cccc(C(F)(F)F)c3)nc3ccccc3c2=O)c1`, the IC50 came out at 2240 nM in assay [1] and 8 nM in assay [2].

Consider `CC(C)Oc1cccc(-n2c(NNC(=O)Nc3ccc(Cl)cc3)nc3ccccc3c2=O)c1`, for which the IC50 in assay [1] turned out to be 3590 nM; in assay [2], 14 nM.

In the case of `Cc1cccc(NC(=O)NNc2nc3ccccc3c(=O)n2-c2cccc(OC(C)C)c2)c1`, the figures for the IC50 in assay [1] and in assay [2] were 6400 nM and 11 nM, respectively.

As to `CC(C)Oc1cccc(-n2c(NNC(=O)Nc3ccccc3)nc3ccccc3c2=O)c1`, the IC50 in assay [1] is 4580 nM; in assay [2], 15 nM.

What is called IC50 is the concentration at which inhibition is half-maximal. A higher IC50 goes with lower potency. What is called inhibition is the drop in the measured response relative to a control, in per cent. The low end stands for a weak effect, the high end for a strong effect.
